Results pooled from the literature.
Compare with care: the assays were run in different laboratories.
Cell line: MDA-MB-231
Effect on: cell growth or viability

SMILES | method | tested at | time | quantity | value
CCc1c(C)c2ccc(OCc3nnc(S)n3N)c(C)c2oc1=O | MTT | 500 µg/mL |  | viability | 2.85%
C[C@@H]1CC[C@@H]([C@@](C)(O)Cn2cnc3ccccc32)[C@H](OCc2ccccc2)C1 | MTT | 30 µM | 72 h | inhibition | 80%
C=CC(=O)NC1CCN(c2ncc3ncnc(Nc4ccc(Oc5ccc6c(c5)ncn6C)c(C)c4)c3n2)CC1 |  |  |  | EC50 | 328 nM
CC(=NNC(=O)COc1ccc2c(C)c(Cc3ccccc3)c(=O)oc2c1C)c1ccc(Br)cc1 | MTT | 500 µg/mL |  | viability | 19.9%
COc1cccc(CNC[C@@](C)(O)[C@@H]2CC[C@@H](C)C[C@H]2OCc2ccccc2)c1 | MTT | 30 µM | 72 h | inhibition | 95.3%
O=C(O)c1cccnc1Nc1cccc(C(F)(F)F)c1 | SRB |  | 48 h | GI50 | > 30000 nM
C[C@@H]1CC[C@@H]([C@@](O)(CNCc2ccccc2)COCc2ccc(F)cc2)[C@H](OCc2ccc(F)cc2)C1 | MTT | 30 µM | 72 h | inhibition | 98.8%
O=C(C=Cc1ccccc1)Nc1cc(-c2ccnc(N3CCOCC3)c2)ccn1 | MTT |  | 72 h | IC50 | 72.9 nM
Nc1ccccc1NC(=O)c1ccc(CNc2ccc(NC3=C(Cl)C(=O)c4cccnc4C3=O)cc2)cc1 | MTT |  | 48 h | IC50 | 1070 nM
CCc1c(C)c2ccc(OCC=Cc3ccccc3)c(C)c2oc1=O | MTT | 1000 µg/mL |  | viability | 2.75%
C[C@@H]1CC[C@@H]([C@](O)(CNCc2ccc(F)cc2)COCc2ccc(F)cc2)[C@H](OCc2ccc(F)cc2)C1 | MTT | 30 µM | 72 h | inhibition | 95%
COc1cc2c3c(n(CCCn4ccnc4)c(=O)c2cc1OC)-c1nc2c(cc1C3=O)OCO2 | MTS |  | 72 h | IC50 | 1510 nM
C[C@@H]1CC[C@@H]([C@](C)(O)CNCc2ccccc2F)[C@H](OCc2ccccc2)C1 | MTT | 30 µM | 72 h | inhibition | 44.1%
CCOc1ccc2c(C)c(CC)c(=O)oc2c1C | MTT | 1000 µg/mL |  | viability | 2.44%
O=C(C=Cc1cccc(F)c1)Nc1cc(-c2ccnc(N3CCC(O)CC3)c2)ccn1 | MTT | 5 µM |  | inhibition | 78.3%
COc1ccc(CNC[C@](O)(COCc2ccc(F)cc2)[C@@H]2CC[C@@H](C)C[C@H]2OCc2ccc(F)cc2)cc1 | MTT | 10 µM | 72 h | inhibition | 99.6%
O=C(C=Cc1ccccc1)Nc1cccc(-c2ccnc(N3CCOCC3)c2)c1 | MTT | 5 µM |  | inhibition | 49%
CCNC(=S)NNC(=O)COc1ccc2c(C)c(CC)c(=O)oc2c1C | MTT | 62.5 µg/mL |  | viability | 84.5%
Cc1cccc(/C=C/C(=O)Nc2cccc(-c3ccnc(N4CCOCC4)c3)c2)c1 | MTT | 5 µM |  | inhibition | 32.2%
CCc1c(C)c2ccc(OCC(=O)NN=Cc3ccc([N+](=O)[O-])cc3)cc2oc1=O | MTT | 250 µg/mL |  | viability | 17.3%
